# Data reported in PubChem BioAssay AID602219 (Southern Research Specialized Biocontainment Screening …, 2012).
# Results filed as inconclusive are left out. The source made the active and inactive calls.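 How the source made its calls: active means inhibition of 30% or more at any tested concentration; inactive means the rest, inconclusive results apart.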
# Target: M1-family alanyl aminopeptidase (Plasmodium falciparum 3D7)
# Assay: PfM1AAP enzyme inhibition, dose response, selectivity assay for PfM18AAP inhibitor project, biochemical, QFRET, H-Leu-NHMec substrate, set 2 (AID 602219)
# Conditions: recombinant PfM1AAP, H-Leu-NHMec fluorogenic cleavage
# Summary of the method: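 Assay system – purified recombinant Plasmodium falciparum M1 alanyl aminopeptidase (rPfM1AAP) · Input – 5 µg/mL rPfM1AAP · Replication – triplicate · Signal – fluorescence of released NHMec, excitation 370 nm, emission 460 nm · Measure – IC50 from 4-parameter logistic fit, limits fixed 0–100% · Also added – 0.1 mM H-Leu-NHMec · Timing – enzyme reaction 90 min at room temperature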
row,IC50 [µM],SMILES
1,63,Oc1ccc(-c2csc(NC3CCCC3)n2)cc1O
2,29.8,Oc1ccc(CCNc2c3ccccc3nc3ccccc23)cc1O
3,25.9,Oc1ccc(-c2csc(Nc3ncccn3)n2)cc1O
4,70.1,CN1CCN(c2nc(-c3ccc(O)c(O)c3)cs2)CC1
5,46.4,Oc1ccc(CCNc2ccnc3ccccc23)cc1O

# Same assay, conditions: recombinant PfM1AAP, H-Leu-NHMec fluorogenic cleavage; at 100 µM (top of the series)
row,inhibition,SMILES
1,inactive,CN1CCN(CCc2ccc(O)c(O)c2)CC1
2,inactive,COc1ccc(CCNC(c2ccccc2)c2ccccc2)cc1OC
3,inactive,CN1CCN(CCCc2ccc(O)c(O)c2)CC1
4,inactive,COc1ccc(CCCN2CCN(C)CC2)cc1OC
